Experimental data reported in ChEMBL document CHEMBL3414425, “Synthesis and biological evaluation of new imidazo[2,1-b][1,3,4]thiadiazole-benzimidazole derivatives” (Eur J Med Chem, 2015).
In brackets after ≈: the same amount, converted by molar mass. Activity calls are given as the source filed them. The rule behind the calls is not given here.

Key:
Staphylococcus aureus [1] = assay: Antibacterial activity against Staphylococcus aureus at 1 mg/ml incubated for 18 hrs by well plate technique; type: functional; details: for zone of inhibition at 1000 µg/mL: read-out: DIZ
Procedure, shortened: (§1)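 Bacteria kept on nutrient agar at 37 °C, grown statically in nutrient broth (start ~10-100 cfu/mL) at 37 °C for 18-24 h. Suspensions diluted in saline and spread on nutrient agar, then wells cut with a cork borer. Compound in DMSO at 1 or 0.5 mg/mL added to wells, 37 °C, 18 h. Inhibition zone diameter measured minus DMSO value; triplicate; streptomycin standard.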

[2] = tested on: Chrysosporium keratinophilum; assay: Antifungal activity against Chrysosporium keratinophilum at 0.5 mg/ml incubated for 3 days; type: functional
Procedure, shortened: (§2)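 Well plate method on potato dextrose agar. Fungal stock suspended in distilled water with Tween 80 and swabbed over plates. Samples in DMSO at 1 and 0.5 mg/mL added to wells, incubated 25 °C for 3 days, then scored for inhibition zones; fluconazole standard.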

[3] = Antioxidant activity assessed as DPPH radical scavenging activity incubated for 10 mins by UV-visible spectrometry; type: physicochemical
Procedure, shortened: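 DPPH free-radical scavenging; absorbance read at 517 nm against a methanol blank. % scavenging = (A control − A sample)/A control × 100.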

Pseudomonas aeruginosa [4] = assay: Antibacterial activity against Pseudomonas aeruginosa at 1 mg/ml incubated for 18 hrs by well plate technique; type: functional; details: for zone of inhibition at 1000 µg/mL: read-out: DIZ; procedure, shortened: as §1
Aspergillus flavus [5] = assay: Antifungal activity against Aspergillus flavus at 1 mg/ml incubated for 3 days; type: functional; procedure, shortened: as §2
Salmonella typhi [6] = assay: Antibacterial activity against Salmonella typhi at 1 mg/ml incubated for 18 hrs by well plate technique; type: functional; details: for diameter of the inhibition zone (DIZ): Salmonella enterica subsp. enterica serovar Typhi; for zone of inhibition at 1000 µg/mL: Salmonella enterica, read-out: DIZ
Procedure, shortened: (§3)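 Well diffusion on nutrient agar; strains kept on nutrient agar at 37 °C, grown statically in nutrient broth 18-24 h at 37 °C, diluted in saline, 0.1 ml spread per plate. Compounds in DMSO at 1 and 0.5 mg/mL added to cork-bored wells; 18 h at 37 °C. Inhibition zone diameter measured, DMSO value subtracted; triplicate; streptomycin reference.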

Staphylococcus aureus [7] = assay: Antibacterial activity against Staphylococcus aureus at 0.5 mg/ml incubated for 18 hrs by well plate technique; type: functional; details: for zone of inhibition at 500 µg/mL: read-out: DIZ; procedure, shortened: as §1
Escherichia coli [8] = assay: Antibacterial activity against Escherichia coli at 1 mg/ml incubated for 18 hrs by well plate technique; type: functional; details: for zone of inhibition at 1000 µg/mL: read-out: DIZ; procedure, shortened: as §1
[9] = tested on: Chrysosporium keratinophilum; assay: Antifungal activity against Chrysosporium keratinophilum at 1 mg/ml incubated for 3 days; type: functional; procedure, shortened: as §2
Candida albicans [10] = assay: Antifungal activity against Candida albicans at 1 mg/ml incubated for 3 days; type: functional; procedure, shortened: as §2
Aspergillus flavus [11] = assay: Antifungal activity against Aspergillus flavus at 0.5 mg/ml incubated for 3 days; type: functional; procedure, shortened: as §2
Candida albicans [12] = assay: Antifungal activity against Candida albicans at 0.5 mg/ml incubated for 3 days; type: functional; procedure, shortened: as §2
Pseudomonas aeruginosa [13] = assay: Antibacterial activity against Pseudomonas aeruginosa at 0.5 mg/ml incubated for 18 hrs by well plate technique; type: functional; details: for zone of inhibition at 500 µg/mL: read-out: DIZ; procedure, shortened: as §1
[14] = tested on: Mycobacterium tuberculosis; assay: Antitubercular activity against Mycobacterium tuberculosis H37Rv ATCC 27294/XDR-TB incubated for 28 days by agar dilution method; type: functional; details: 672 h
Procedure, shortened: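 Agar dilution: two-fold dilutions in Middlebrook 7H11 agar with OADC. Inoculum from fresh 7H11/OADC slants adjusted to 1 mg/mL wet weight in 0.05% Tween 80 saline, diluted 10^-2 (~10⁷ cfu/mL); 5 µL spotted per tube. Incubated 37 °C; MIC, lowest concentration fully inhibiting growth, read after 28 days, in triplicate.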

Salmonella typhi [15] = assay: Antibacterial activity against Salmonella typhi at 0.5 mg/ml incubated for 18 hrs by well plate technique; type: functional; details: for diameter of the inhibition zone (DIZ): Salmonella enterica subsp. enterica serovar Typhi; for zone of inhibition at 500 µg/mL: Salmonella enterica, read-out: DIZ; procedure, shortened: as §3
Escherichia coli [16] = assay: Antibacterial activity against Escherichia coli at 0.5 mg/ml incubated for 18 hrs by well plate technique; type: functional; details: for zone of inhibition at 500 µg/mL: read-out: DIZ; procedure, shortened: as §1

Cc1ccc(-c2nn3c(-c4nc5cc([N+](=O)[O-])ccc5[nH]4)c(-c4ccc(Cl)cc4)nc3s2)cc1
diameter of the inhibition zone (DIZ) (Staphylococcus aureus [1]): inactive | inhibition zone (IZ) [2]: inactive | inhibition (INH) [3]: 21.8% | diameter of the inhibition zone (DIZ) (Pseudomonas aeruginosa [4]): inactive | inhibition zone (IZ) (Aspergillus flavus [5]): inactive | diameter of the inhibition zone (DIZ) (Salmonella typhi [6]): inactive | diameter of the inhibition zone (DIZ) (Staphylococcus aureus [7]): inactive | diameter of the inhibition zone (DIZ) (Escherichia coli [8]): inactive | inhibition zone (IZ) [9]: inactive | inhibition zone (IZ) (Candida albicans [10]): inactive | inhibition zone (IZ) (Aspergillus flavus [11]): inactive | inhibition zone (IZ) (Candida albicans [12]): inactive | diameter of the inhibition zone (DIZ) (Pseudomonas aeruginosa [13]): inactive | MIC [14]: 12.5 µg/mL (≈ 25.7 µM) | diameter of the inhibition zone (DIZ) (Salmonella typhi [15]): inactive | diameter of the inhibition zone (DIZ) (Escherichia coli [16]): inactive

Cc1ccc(-c2nn3c(-c4nc5ccccc5[nH]4)c(-c4ccc(F)cc4)nc3s2)cc1
zone of inhibition at 1000 µg/mL (Staphylococcus aureus [1]): 14 mm | zone of inhibition at 500 µg/mL ([2]; 72 h, read-out: IZ): 3 mm | inhibition (INH) [3]: 22.6% | zone of inhibition at 1000 µg/mL (Pseudomonas aeruginosa [4]): 13 mm | zone of inhibition at 1000 µg/mL (Aspergillus flavus [5]; 72 h, read-out: IZ): 6 mm | zone of inhibition at 1000 µg/mL (Salmonella typhi [6]): 15 mm | zone of inhibition at 500 µg/mL (Staphylococcus aureus [7]): 11 mm | zone of inhibition at 1000 µg/mL (Escherichia coli [8]): 13 mm | zone of inhibition at 1000 µg/mL ([9]; 72 h, read-out: IZ): 5 mm | zone of inhibition at 1000 µg/mL (Candida albicans [10]; 72 h, read-out: IZ): 6 mm | zone of inhibition at 500 µg/mL (Aspergillus flavus [11]; 72 h, read-out: IZ): 4 mm | zone of inhibition at 500 µg/mL (Candida albicans [12]; 72 h, read-out: IZ): 4 mm | zone of inhibition at 500 µg/mL (Pseudomonas aeruginosa [13]): 10 mm | MIC [14]: 12.5 µg/mL (≈ 29.4 µM) | zone of inhibition at 500 µg/mL (Salmonella typhi [15]): 13 mm | zone of inhibition at 500 µg/mL (Escherichia coli [16]): 9 mm

COc1ccc(-c2nc3sc(-c4ccc(C)cc4)nn3c2-c2nc3ccccc3[nH]2)cc1
diameter of the inhibition zone (DIZ) (Staphylococcus aureus [1]): inactive | inhibition zone (IZ) [2]: inactive | inhibition (INH) [3]: 21.6% | diameter of the inhibition zone (DIZ) (Pseudomonas aeruginosa [4]): inactive | inhibition zone (IZ) (Aspergillus flavus [5]): inactive | diameter of the inhibition zone (DIZ) (Salmonella typhi [6]): inactive | diameter of the inhibition zone (DIZ) (Staphylococcus aureus [7]): inactive | diameter of the inhibition zone (DIZ) (Escherichia coli [8]): inactive | inhibition zone (IZ) [9]: inactive | inhibition zone (IZ) (Candida albicans [10]): inactive | inhibition zone (IZ) (Aspergillus flavus [11]): inactive | inhibition zone (IZ) (Candida albicans [12]): inactive | diameter of the inhibition zone (DIZ) (Pseudomonas aeruginosa [13]): inactive | MIC [14]: 12.5 µg/mL (≈ 28.6 µM) | diameter of the inhibition zone (DIZ) (Salmonella typhi [15]): inactive | diameter of the inhibition zone (DIZ) (Escherichia coli [16]): inactive

COc1ccc(-c2nc3sc(-c4ccc(Cl)cc4)nn3c2-c2nc3ccccc3[nH]2)cc1
zone of inhibition at 1000 µg/mL (Staphylococcus aureus [1]): 3 mm | inhibition zone (IZ) [2]: inactive | inhibition (INH) [3]: 20.9% | zone of inhibition at 1000 µg/mL (Pseudomonas aeruginosa [4]): 2 mm | inhibition zone (IZ) (Aspergillus flavus [5]): inactive | zone of inhibition at 1000 µg/mL (Salmonella typhi [6]): 3 mm | zone of inhibition at 500 µg/mL (Staphylococcus aureus [7]): 2 mm | zone of inhibition at 1000 µg/mL (Escherichia coli [8]): 3 mm | inhibition zone (IZ) [9]: inactive | inhibition zone (IZ) (Candida albicans [10]): inactive | inhibition zone (IZ) (Aspergillus flavus [11]): inactive | inhibition zone (IZ) (Candida albicans [12]): inactive | zone of inhibition at 500 µg/mL (Pseudomonas aeruginosa [13]): 1 mm | MIC [14]: 12.5 µg/mL (≈ 27.3 µM) | zone of inhibition at 500 µg/mL (Salmonella typhi [15]): 1 mm | zone of inhibition at 500 µg/mL (Escherichia coli [16]): 1 mm

Cc1nn2c(-c3nc4cc([N+](=O)[O-])ccc4[nH]3)c(-c3ccc(Cl)cc3)nc2s1
zone of inhibition at 1000 µg/mL (Staphylococcus aureus [1]): 9 mm | inhibition zone (IZ) [2]: inactive | inhibition (INH) [3]: 29.8% | zone of inhibition at 1000 µg/mL (Pseudomonas aeruginosa [4]): 8 mm | inhibition zone (IZ) (Aspergillus flavus [5]): inactive | zone of inhibition at 1000 µg/mL (Salmonella typhi [6]): 6 mm | zone of inhibition at 500 µg/mL (Staphylococcus aureus [7]): 7 mm | zone of inhibition at 1000 µg/mL (Escherichia coli [8]): 6 mm | inhibition zone (IZ) [9]: inactive | inhibition zone (IZ) (Candida albicans [10]): inactive | inhibition zone (IZ) (Aspergillus flavus [11]): inactive | inhibition zone (IZ) (Candida albicans [12]): inactive | zone of inhibition at 500 µg/mL (Pseudomonas aeruginosa [13]): 5 mm | MIC [14]: 50 µg/mL (≈ 122 µM) | zone of inhibition at 500 µg/mL (Salmonella typhi [15]): 4 mm | zone of inhibition at 500 µg/mL (Escherichia coli [16]): 4 mm

Cc1nn2c(-c3nc4cc([N+](=O)[O-])ccc4[nH]3)c(-c3ccc(F)cc3)nc2s1
zone of inhibition at 1000 µg/mL (Staphylococcus aureus [1]): 3 mm | inhibition zone (IZ) [2]: inactive | inhibition (INH) [3]: 25.9% | zone of inhibition at 1000 µg/mL (Pseudomonas aeruginosa [4]): 1 mm | inhibition zone (IZ) (Aspergillus flavus [5]): inactive | zone of inhibition at 1000 µg/mL (Salmonella typhi [6]): 2 mm | zone of inhibition at 500 µg/mL (Staphylococcus aureus [7]): 2 mm | zone of inhibition at 1000 µg/mL (Escherichia coli [8]): 4 mm | inhibition zone (IZ) [9]: inactive | inhibition zone (IZ) (Candida albicans [10]): inactive | inhibition zone (IZ) (Aspergillus flavus [11]): inactive | inhibition zone (IZ) (Candida albicans [12]): inactive | zone of inhibition at 500 µg/mL (Pseudomonas aeruginosa [13]): 3 mm | MIC [14]: 50 µg/mL (≈ 127 µM) | zone of inhibition at 500 µg/mL (Salmonella typhi [15]): 1 mm | zone of inhibition at 500 µg/mL (Escherichia coli [16]): 2 mm
